The values below come from ChEMBL document CHEMBL1158495, “Quinolone carboxylic acids as a novel monoketo acid class of human immunodeficiency virus type 1 integrase inhibitors” (J Med Chem, 2009).

Series [1] concerns Human immunodeficiency virus 1. Kind of series: Antiviral activity against HIV1 3B infected in human MT4 cells assessed as inhibition of viral replication after 5 days by MTT assay. Format: functional, organism-based. Conditions: Human immunodeficiency virus 1, 3B, MT4, 120 h. In outline: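 MT-4 human T lymphoid cells at 1 × 10^5 cells/mL in RPMI 1640 with 10% FBS, penicillin and streptomycin; infected with strain IIIb at multiplicity 0.01, compounds added, 37 °C for 5 days. Viability read by MTT (7.5 mg/mL solution), formazan dissolved in acidic isopropanol with 4% Triton-X, absorbance at 595 nm.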
(In general: Tetrazolium assays rely on reduction of a dye to a coloured formazan, in cell work by metabolically active cells.)

Series [2] can be described thus: Cytotoxicity against human MT4 cells after 5 days by MTT assay. Format: cell-based. In outline: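 Uninfected MT-4 cells at 1 × 10^5 cells/mL in RPMI 1640 with 10% FBS, penicillin and streptomycin, exposed to compounds at 37 °C for 5 days. Viability by MTT (7.5 mg/mL solution); formazan taken up in acidic isopropanol containing 4% Triton-X, read at 595 nm.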
Series [3] has as its system Human immunodeficiency virus 1. Kind of series: Antiviral activity against HIV1 infected in human PBMN cells assessed as inhibition of viral replication in presence of 50% human serum. The following applies: Human immunodeficiency virus 1, PBMN. Format: functional.
Series [4] concerns the target Human immunodeficiency virus type 1 integrase (Human immunodeficiency virus 1, UniProt Q7ZJM1). In words: Inhibition of HIV1 integrase strand transfer activity.
Series [5] can be described thus: Selectivity index, ratio of CC50 for human MT4 cells to EC50 for HIV1 3B. In kind it is toxicity, cell-based. In outline: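 For EC50, cells were infected with HIV-1 IIIb at multiplicity 0.01 before compound was added; for CC50, cells were uninfected. Viability was read by MTT reduction, with formazan dissolved in acidic isopropanol/4% Triton-X and absorbance at 595 nm.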

Chain of Human immunodeficiency virus type 1 integrase (Q7ZJM1 whole entry): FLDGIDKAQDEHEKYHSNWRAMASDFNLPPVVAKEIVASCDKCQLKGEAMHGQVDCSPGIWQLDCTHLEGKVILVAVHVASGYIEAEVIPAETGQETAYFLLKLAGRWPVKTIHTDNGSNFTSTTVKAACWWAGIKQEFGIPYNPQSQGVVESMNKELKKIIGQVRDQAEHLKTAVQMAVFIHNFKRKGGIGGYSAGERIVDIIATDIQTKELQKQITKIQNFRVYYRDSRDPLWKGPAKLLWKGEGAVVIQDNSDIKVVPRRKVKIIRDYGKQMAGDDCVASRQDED

What is called EC50 is the concentration giving half of the maximal effect. The term CC50 denotes the concentration that lowers cell viability or growth by half. A lower CC50 goes with harm at low concentration. What is called EC90 is the concentration at which the effect reaches the 90% level. For the molecule `COc1cc2c(cc1Cc1cccc(Cl)c1F)c(=O)c(C(=O)O)cn2[C@H](CO)C(C)C`, in series [1], the EC50 was 0.9 nM. Further, the midpoint of cytotoxicity in series [2], the CC50 at 120 h, lay at 4000 nM. In addition, the 90% effect concentration (EC90) in series [3] stood at 9.8 nM.

As a reminder, the IC50 is the concentration that gives 50% inhibition. The low end stands for greater potency, the high end for weaker potency. For `CC[C@@H](CO)n1cc(C(=O)O)c(=O)c2cc(Cc3cccc(Cl)c3F)ccc21`, the IC50 in series [4] worked out at 9 nM. For the same molecule, the half-maximal effective concentration (EC50) in series [1] is 17.1 nM. The molecule further had a 50% cytotoxic concentration (CC50) at 120 h in series [2] of 13000 nM.

Consider `CCC[C@@H](CO)n1cc(C(=O)O)c(=O)c2cc(Cc3cccc(Cl)c3F)c(OC)cc21`, for which, in series [4], 5.8 nM corresponded to half-maximal inhibition (IC50). Further, the EC50 in series [1] was determined as 1.3 nM. In addition, in series [2], the CC50 at 120 h turned out to be 3100 nM.

Take `COc1cc2c(cc1Cc1cccc(Cl)c1F)c(=O)c(C(=O)O)cn2[C@H](CO)C(C)(C)C`: the half-inhibitory concentration (IC50) in series [4] was found to be 5.8 nM. The EC50 in series [1] is 0.6 nM. This molecule registered a CC50 at 120 h in series [2] of 3400 nM. For the same molecule, the selectivity ratio in series [5] is more than 4000.

Molecule `C[C@H](CO)n1cc(C(=O)O)c(=O)c2cc(Cc3cccc(Cl)c3F)ccc21` came in with an IC50 in series [4] of 38.3 nM. Further, in series [1], the EC50 was 116 nM. The same molecule showed a CC50 at 120 h in series [2] of 14400 nM.

In series [4], `O=C(O)c1cn([C@H](CO)c2ccccc2)c2ccc(Cc3cccc(Cl)c3F)cc2c1=O` showed an IC50 of 9.8 nM. The EC50 in series [1] was 51.6 nM. This molecule also displayed a CC50 at 120 h in series [2] of 8700 nM.

Take `COc1cc2c(cc1Cc1cccc(Cl)c1F)c(=O)c(C(=O)O)cn2[C@H](CO)C1CCCCC1`: in series [4], inhibition was half-maximal at 6.7 nM (IC50). The EC50 in series [1] came out at 2.8 nM. Also, it took 3000 nM to reach half-maximal cytotoxicity in series [2] (CC50 at 120 h).

On to `O=C(O)c1cn([C@H](CO)C2CCCCC2)c2ccc(Cc3cccc(Cl)c3F)cc2c1=O`, for which half-maximal inhibition in series [4] (IC50) required 5.6 nM. Moreover, the 50% effective concentration (EC50) in series [1] was determined as 7.3 nM. This molecule came in with a CC50 at 120 h in series [2] of 7700 nM.

Take `C[C@@H](CO)n1cc(C(=O)O)c(=O)c2cc(Cc3cccc(Cl)c3F)ccc21`: the IC50 in series [4] is 14.8 nM. Moreover, the EC50 in series [1] was 27.7 nM. This molecule also yielded a 50% cytotoxic concentration (CC50) at 120 h in series [2] of 13700 nM.

For the molecule `CCC[C@@H](CO)n1cc(C(=O)O)c(=O)c2cc(Cc3cccc(Cl)c3F)ccc21`, the IC50 in series [4] was determined as 8.2 nM. Besides, the EC50 in series [1] stood at 9.8 nM. This molecule showed a CC50 at 120 h in series [2] of 12500 nM.

As to `CC(C)(C)[C@@H](CO)n1cc(C(=O)O)c(=O)c2cc(Cc3cccc(Cl)c3F)ccc21`, the IC50 in series [4] was 6 nM. Also, the EC50 in series [1] was determined as 1.3 nM. In series [2], half-maximal cytotoxicity (CC50 at 120 h) was put at 14400 nM.
